Shown are actives, neighbours in structure and some others; about 1.9% of the full set was active somewhere.
SR-BI DiI inh = blocks mouse SR-BI lipid uptake from DiI-HDL; Q61009; ldlA[mSR-BI] CHO cells, DiI-HDL uptake fluorescence, 3 h; inhibition, % at 12.5 µM; 320,000 compounds, 0.96% hits;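 active means mean replicate inhibition of at least 70% and a set share of replicates each scoring 70 or more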;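 further: 0% = median of neutral control wells and 100% = median of positive control wells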
Target sequence (Q61009 whole entry, looked up): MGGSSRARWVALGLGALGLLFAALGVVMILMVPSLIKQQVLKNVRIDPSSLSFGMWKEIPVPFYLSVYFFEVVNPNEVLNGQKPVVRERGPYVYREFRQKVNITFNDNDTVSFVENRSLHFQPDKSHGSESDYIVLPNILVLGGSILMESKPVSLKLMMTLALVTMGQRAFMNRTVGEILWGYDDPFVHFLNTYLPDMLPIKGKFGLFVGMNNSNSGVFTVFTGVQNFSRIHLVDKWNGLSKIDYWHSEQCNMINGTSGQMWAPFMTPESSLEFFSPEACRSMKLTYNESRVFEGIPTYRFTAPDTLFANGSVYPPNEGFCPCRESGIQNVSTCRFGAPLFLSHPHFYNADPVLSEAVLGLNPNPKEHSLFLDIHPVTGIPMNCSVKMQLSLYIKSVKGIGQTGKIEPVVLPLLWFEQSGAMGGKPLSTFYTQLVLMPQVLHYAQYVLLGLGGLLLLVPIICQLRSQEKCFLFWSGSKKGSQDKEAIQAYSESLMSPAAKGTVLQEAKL
SR-BI DiI-HDL act = activators of SR-BI mediated HDL lipid uptake | CHO ldlA[mSR-BI] cells, DiI-HDL uptake fluorescence, 3 h; 100 = double the neutral-control signal | activation, % at 12.5 µM | 320,000 compounds, 0.096% hits | AID 504775;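 active means mean replicate activation of at least 60% and every replicate at or above 60%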;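 further: 0% = median plate neutral-control signal and 100% = twice that signal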
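Assay system: LDL receptor-deficient CHO ldlA cells overexpressing murine SR-BI / Medium: BSA-supplemented, HEPES-buffered Ham's F12, pH 7.4 / Probe or stimulus: DiI-labelled HDL at 10 µg/mL final / Timing: compound with DiI-HDL co-incubation, 3 h at 37 °C / Technique: bottom-read cell fluorescence after medium removal, ex 550/em 595 nm / Measure: HDL uptake via cellular fluorescence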
GRK2 inh = blocks RNA aptamer binding to human GRK2. bead flow cytometry, FAM-aptamer displacement from GRK2. inhibition of aptamer binding, % at 10 µM. 330,000 compounds, 0.59% hits;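 active means inhibition of aptamer binding above 40%, roughly 3 SD of noise, on plates passing a quality check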;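 further: median bead fluorescence of bound FAM aptamer so fluorescent compounds give negative values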
Rin1 Abl inh = human Rin1-Abl interaction inhibition | P00519+Q13671 | TR-FRET Rin1/Abl binding, biochemical | inhibition, % at 7.35 µM | 360,000 compounds, 0.4% hits | AID 588664; in the data active means inhibition above about 5%, passing the limit was not always enough
Active calls of the source: *; x = no result shown.

SMILES | SR-BI DiI inh | SR-BI DiI-HDL act | GRK2 inh | Rin1 Abl inh
CC/C(=N\NC(=O)c1ccc(CN(C)S(=O)(=O)c2ccc(C)cc2)cc1)c1ccc(OC(F)F)cc1 | 80* | -80 | 0 | -4
COc1ccc(-c2sc(NC(C)=O)nc2-c2ccccc2)cc1 | 80* | -80 | 3 | 1
Cc1nnc(NC(=O)CSc2nccn2Cc2ccc(F)cc2)s1 | -13 | 13 | 42* | -4
CCCCNc1c(-c2ccc(SC3CCCCC3)c(OC)c2)nc2ccc(Cl)cn12 | 75* | -75 | 0 | -3
CN(C)c1ccc(C=NNC(=O)c2cccc3ccccc23)c(Cl)c1 | 75* | -75 | x | 6
CCCCN(CCCNC(=O)c1ccc2c(c1)NC(=O)CN2C)c1ccccc1 | x | x | x | 2
Cn1nnnc1SCCNC(=O)C1CCC(=O)N(Cc2ccccc2F)C1 (centres undefined) | -72 | 72* | 0 | -1
CCc1ccc2c(c1)NC(=O)C2(C)Cc1ccc(Cl)s1 (centres undefined) | x | x | x | -3
Cc1ccnc(NC(=S)NC(=O)c2ccco2)c1 | -64 | 64* | 0 | -2
Cc1ccc(NC(=O)c2cc(=O)c3ccccc3o2)cc1S(=O)(=O)N1CCCCC1 | 80* | -80 | 0 | 1
CN1CCN(c2ncnc3c2ncn3[C@H]2CN(Cc3cccnc3)C[C@@H](CO)O2)CC1 | x | x | x | 1
Cc1ccc(N=Cc2c(O)[nH]c3ccccc23)c([N+](=O)[O-])c1 | 33 | -33 | 1 | 1
NS(=O)(=O)c1ccc(CCNC(=O)c2cc(-c3ccccc3)nc3ccccc23)cc1 | 80* | -80 | 0 | 3
O=C(N/N=C/c1ccc(O)c(O)c1)c1cccc(S(=O)(=O)N2CCCCC2)c1 | 4 | -4 | 0 | -1
CCN(CC)S(=O)(=O)c1ccc(Cl)c(NC(=S)NC(=O)C2CCCC2)c1 | 71* | -71 | 2 | 3
Cc1ccccc1-c1nnc2c3ccccc3c(C)nn12 | x | x | 4 | 0
Cc1ccc(N2C(=O)C(NC(=O)c3ccccc3F)(C(F)(F)F)C3=C2CC(C)(C)CC3=O)cc1 (centres undefined) | -2 | 2 | 75* | 1
O=C(Nc1nc(-c2cccc3ccccc23)cs1)c1ccc2c(c1)S(=O)(=O)c1ccccc1C2=O | 73* | -73 | 2 | -7
COc1ccc(NC(=O)/C(C#N)=C/c2ccc(Br)o2)cc1 | 2 | -2 | 67* | 6
Cn1cccc1/C=N\NC(=O)Cc1ccc(Br)c2ccccc12 | 18 | -18 | 1 | -9
Cc1ccc(NC(=O)/C=C/c2ccc(S(=O)(=O)N3CCOCC3)cc2)cc1S(=O)(=O)N(C)C | 86* | -86 | x | 0
Cc1noc(C)c1NC(=O)N(C)C[C@@H]1Oc2cc(Br)ccc2S(=O)(=O)N([C@H](C)CO)C[C@@H]1C | x | x | x | 0
Cc1nnc(-c2ccccc2)c(=O)n1/N=C/c1c(O)ccc2ccccc12 | 120* | -120 | 0 | -2
Cc1ccc(S(=O)(=O)N2CCCCC2)cc1NC(=O)c1cnccn1 | -1 | 1 | x | 2
CCn1c(=O)c2cc(C(=O)NCc3cccs3)sc2c2ccccc21 | 71* | -71 | 2 | 1
SMILES | SR-BI DiI inh | SR-BI DiI-HDL act | GRK2 inh | Rin1 Abl inh
C[C@]12C(=O)N(c3ccc(Br)cc3)C(=O)N1[C@@H]1c3ccccc3OC[C@@H]1[C@H]2c1ccccc1 | 75* | -75 | 0 | 5
CC1=NN(C(=S)Nc2ccccc2)C(C)(C)C1 | -18 | 18 | 0 | 2
Cc1ccc(O)c(NC2=C(Cl)C(=O)N(Cc3ccccc3)C2=O)c1 | 77* | -77 | x | 1
COc1ccc2c(c1)C1NC(=S)N[C@@](C)(O2)C1C(=O)Nc1ccccc1 (some centres undefined) | 10 | -10 | 3 | 1
Cc1cccc(N2CCN(C(=S)Nc3ccc4nc(N5CCN(C)CC5)cc(C)c4c3)CC2)c1C | 89* | -89 | x | -2
COc1ccccc1CCC(=O)Nc1ccc2c(c1)CN(Cc1ccc(C)o1)CC2 | 81* | -81 | 0 | -2
Cc1cc(C)n(-c2ccc(C(=O)Nc3ccccc3N3CCOCC3)cc2)n1 | 80* | -80 | 0 | -4
CCN(CC)c1ncnc2c1ncn2[C@H]1CN(Cc2ccccc2)C[C@@H](CO)O1 | x | x | x | 0
O=C(CC(O)c1ccncc1)c1ccccc1O (centres undefined) | -7 | 7 | x | 2
CCCNC(=O)CS(=O)(=O)Cc1nc(-c2cccc(OC)c2)oc1C | 26 | -26 | 0 | 1
Cc1ccc(-n2ncc3c(=O)n(-c4cccc(C)c4)c(=O)[nH]c32)cc1 | x | x | x | 2
Cc1cccc(C(=O)NNC(=O)c2ccc(-c3ccccc3)cc2)c1 | 80* | -80 | 0 | 4
COc1ccc(S(=O)(=O)Oc2ccc(C(=S)N3CCOCC3)cc2OC)cc1 | -9 | 9 | 10 | 1
CCOc1ccccc1NC(=O)C1CCCN1C(=O)c1cccs1 (centres undefined) | -87 | 87* | 2 | 4
CCS(=O)(=O)c1ccc(-c2cccc(NC(=O)COc3ccccc3)c2)nn1 | 19 | -19 | 0 | 0
COc1ccc(NC(=O)C2Cc3c(-c4ccc5c(c4)OCO5)ccnc3O2)cc1 (centres undefined) | x | x | x | -2
COc1ccc(C(O)c2nc(-c3cc(F)cc(Cl)c3)cs2)cc1 (centres undefined) | x | x | x | -3
Cc1oc(S(=O)(=O)N2CCCCC2)cc1NC(=O)Nc1ccc(F)cc1 | 18 | -18 | 1 | -1
COc1ccc(-c2c(C)cc3oc(=O)cc(-c4ccccc4)c3c2C)cc1 | 62 | -62 | 5 | 1
CC(=O)c1cccc(NC(=O)C2Cc3c(-c4ccco4)ccnc3O2)c1 (centres undefined) | x | x | x | 1
CCOc1ccccc1C=NNC(=O)CCCCC(=O)NN=Cc1ccccc1OCC | 81* | -81 | x | 2
COc1ccc(-c2cc(-c3ccc(OC)cc3)c(C#N)c(SC)n2)cc1 | 80* | -80 | 0 | 1
CCOC(=O)c1ccccc1NC(=O)COC(=O)C(CCSC)NC(=O)COc1ccccc1 (centres undefined) | 20 | -20 | 0 | 6
COC(=O)NNC(=O)c1ccc(C)c(Br)c1 | -12 | 12 | 80* | -1
Cc1ccc(Cn2ccsc2=NC(=O)COC(=O)c2ccc(NC(=O)CC#N)cc2)cc1 | 77* | -77 | 0 | -1
Cc1[nH]c2ccccc2c1/C=N/Nc1ccc([N+](=O)[O-])cc1 | 128* | -128 | 0 | -1
CNC(=O)C1CN(C(=O)c2nn(Cc3ccccc3)c(=O)c3ccccc23)c2ccccc2O1 (centres undefined) | x | x | x | -1
CNC(=O)C[C@H]1C(=O)N(C2CCCCC2)C[C@@H]1c1ccc(Br)cc1 | x | x | x | 1
Cc1ccc(OCCn2cc(/C=C(\C#N)C(=O)NCC3CCCO3)c3ccccc32)cc1C (centres undefined) | 76* | -76 | 0 | 0
